Data from the RNAGym collection of RNA variant scans (doi:10.1126/science.aae0568).
This sample holds only a part of the variants without activity.

B1: tRNA (parent)
chain: GUUCCGUUGGCGUAAUGGUAACGCGUCUCCCUCCUAAGGAGAAGACUGCGGGUUCGAGUCCCGUACGGAACG

Variants of: B1
Experiment: yeast fitness relative to wild type (ratio to wild type); higher = fitter; tRNA-Arg(CCU), competitive growth, 37 C, YPD
In short: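 For this measurement, the tRNA-Arg(CCU) gene was varied by chemical synthesis at a 3% per-site mutation rate across 69 sites, and each variant was placed at the native genomic locus in Saccharomyces cerevisiae. The pooled strains went through a 24-hour competition in YPD at 37°C in six parallel replicates, with amplicons from start and end populations read by 100-nucleotide paired-end sequencing. Darwinian fitness relative to wild type followed from the change in each genotype's frequency. Genotypes needed ≥ 100 starting reads, and estimates < 0.5 were set to 0.5.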

For GUUGCGUUGGCGUAAUGGUAACGCGUCUCCCUCCUAAGGCGAAGACUGCGGGUUCGAGUCCCGUACGGAACG, which yeast fitness is on record?
Its yeast fitness is 0.811.

With GUUGCGUUGGCGUAAUGGUUACGCAUCUCCCUCCUAAGGAGAAGACUGCGGGUUCGAGUCCCGUACGGAACG as the variant, how does the yeast fitness read?
Its yeast fitness is ≤ 0.5.

With GUUGCGUUGGCGUAAUGGUAACGCGUCUCCCUCCUUAGGAGAAGACUGCGGGUUCGAGUGCCGUACGGAACG as the variant, how does the yeast fitness read?
Its yeast fitness is 0.655.

Which yeast fitness does the source give for GUUGCGUUGGCGUAUUGGUAACGCGUCUCCCUCCUAAGGAGAAGACUGCGGGUUCCAGACCCGUACGGAACG here?
The yeast fitness was ≤ 0.5.

Which yeast fitness does the source give for GUUGCGUUGGCGUAAUGGUGACGCGUGUGCCUCCUAAGGAGAAGACUGCGGGUUAGUGUCCCGUACGGUACG here?
The yeast fitness was 0.629.

With GUUGCGUUGGCGUAAUGGUUACGCGUCUCCCUCCUAAGGAGAAGACUGCGGGUUCGAGUUCCGUACGGAUCG as the variant, how does the yeast fitness read?
Its yeast fitness is 0.651.

Which yeast fitness does the source give for GUUGCGUUGGCGUAAUGGUAACGCGUCUCCCUCCUAUGGAGAAGACUGCGACUUCGAGCCCCGUACGGAACG here?
Its yeast fitness is ≤ 0.5.

For GUUGCGUUGGCGUAAUGGUAUCGCGUCUCCCUCCUAAGGAGAAGACUGUGGGUUCCAGUCCCGUACGGAACG, which yeast fitness is on record?
The yeast fitness was ≤ 0.5.

With GUUGCGUUGGCGUAUUGCUAACCGGUCUCCCUCCUAAGGAGAAGACUGCGGGUUCCAGUCCCGUACGGAGCG as the variant, how does the yeast fitness read?
The yeast fitness was 0.586.

Which yeast fitness does the source give for GUUGCGUUGGCGUAAUGGUGACGCGUAUCCCUCCUAAGGAGAAGAUUGCGGGUUCGAGUCCCGUUCGGAACG here?
The yeast fitness was ≤ 0.5.

Which yeast fitness does the source give for GUUGCGUUGGCGUAAUGGUUACGCGUCUCCCUCCUAAGGAGAAGACUGCGGGUUCGAGUGCGGUACGGAACG here?
Its yeast fitness is 0.584.

Which yeast fitness does the source give for GUUGCGUUGGCGUAAUGGUUACGCGUCUCCCUCCUAAGGAGAAGACUGCGGGUUCGAGUCCCGUAUGGAACG here?
Its yeast fitness is ≤ 0.5.

For GUUGCGUUGGCGUAAUGGUAACGCGUCUCCCUCCUUAGGAGAAGACUGCGGGUUCGAGUCCCGUACGGAACG, which yeast fitness is on record?
The yeast fitness was 0.663.

Which yeast fitness does the source give for GUUGCGUUGGCGUAAUGGUAACGCGUCUCCCUCCUCAGGAGAAGACUGCGGGUUCGAGUCCCGUACGGAACG here?
Its yeast fitness is 0.745.

For GUUGCGUUGGCGUAAUGGUAGCGCGUCUCCCUCCUAAGGAGAAGUCUGUGGGUUCGAGUCCCGAACGGAACG, which yeast fitness is on record?
Its yeast fitness is 0.556.

For GUUGCGUUGGCGUAAUGGUAACGCGUCUCCCUCCUAAGGGGAAGUCUGCGGGUUCGAGUCCCGUACGGAACG, which yeast fitness is on record?
Its yeast fitness is ≤ 0.5.

For GUUGCGUUGGCGUAAUGGUAGCGCGUCUCCCUCCUAAGGAGAAGUCUGUGGGUUCGAGUACCGUACGGAACG, which yeast fitness is on record?
Its yeast fitness is ≤ 0.5.

With GUUGCGUUGGCGUAAUGGUGACGCGUCUCCCUCCUAAGGAGAAGACUGCGGGUUCGAGUCCCGUACGGACCG as the variant, how does the yeast fitness read?
Its yeast fitness is 0.758.

With GUUGCGUUGGCGUAAUGGUAUCGCGUCUCCCUUCUAAGGAGGAGACUGCGGGUUCGUGUCCCGUACGGAACG as the variant, how does the yeast fitness read?
The yeast fitness was 0.683.

For GUUGCGUUGGCGUAAUGGUUACGCGUCUCCCUCCUAAGGAGAAGACUGCGGGUUCGACUCCCGUACGGAACG, which yeast fitness is on record?
The yeast fitness was ≤ 0.5.

With GUUGCGUUGGCGUAAUGGUAACGCGUCUCCCUCCUAAGGUGCAGACUGCGGGUUCGGGUCCGGUACGGAACG as the variant, how does the yeast fitness read?
The yeast fitness was ≤ 0.5.

Which yeast fitness does the source give for GUUGCGUUGGCGUAAUGGUAGCGCGUCUCCCUCCUAAGGAGACGAAUGCGGGUUCGCGUCCGGUAUGGAACG here?
Its yeast fitness is ≤ 0.5.

For GUUGCGUUGGCGUAAUGGUUACGCGUCUCCCUCCUAAGGAGAAGACUGCGGGUUCGAGUCCCGUACAGAACG, which yeast fitness is on record?
The yeast fitness was ≤ 0.5.

With GUUGCGUUGGCGUAAUGGUAGCGCGUCUCCCUCCUAAGGAGAAGACUGCAGGUUCGAGUCCCGUACGGAACG as the variant, how does the yeast fitness read?
Its yeast fitness is 0.718.

Which yeast fitness does the source give for GUUGCGUUGGCGUAAUGGUAACGCGUCUCCCUCCUACAGAGAAGACUGCGGGUUCGAGUCCCAUACGGAACG here?
The yeast fitness was ≤ 0.5.

With GUUGCGUUGGCGUAAUGGUUACGCGUCUCCCUCCUAAGGAGACGACUGCAGGUUCGAGUCCCGUACGGAACG as the variant, how does the yeast fitness read?
Its yeast fitness is ≤ 0.5.

With GUUGCGUUGGCGUAAUGGUUACGCGUCUCCCUCCUAAGGAAAAGACUGCGGGUUCGCGUCCCGUACGGAACG as the variant, how does the yeast fitness read?
The yeast fitness was ≤ 0.5.

For GUUGCGUUGGCGUAAUGGUACCCCGUCUCCCUCCUUAGGAGAAGACUGCGGGUUCGUGUGCCGUACGCAACG, which yeast fitness is on record?
Its yeast fitness is ≤ 0.5.

With GUUGCGUUGGCGUAAUGGUGACGCGUCUCCCUCCUAAGGAGAGGACUGCGGGUUCGAGUCCCGUACGGAACG as the variant, how does the yeast fitness read?
Its yeast fitness is 0.502.

For GUUGCGUUGGCGUAAUGGUUACGCGUCUCCGUCCUAAGGAGAAGACUGCGGGUUCGAGUCCCGUUCGGAACG, which yeast fitness is on record?
Its yeast fitness is ≤ 0.5.

With GUUGCGUUGGCGUAAUGGUUACGCGUCUCCGUCCUAAGGAGAAGACUGCGGGUUCGAGUCCCGUACGGAACG as the variant, how does the yeast fitness read?
Its yeast fitness is 0.555.

Which yeast fitness does the source give for GUUGCGUUGGCGUAAUGGUAACGCGUCUCCCUCCUAAGGUGCAGACUGCGGGUUCGAGUCCCGUAUGGAACG here?
The yeast fitness was 0.52.

For GUUGCGUUGGCGUAAUGGUAGCGGGUCUCCCUCUUAAGGAGAAGACUGCGGGCUGGAGUCCAGUACGGAACG, which yeast fitness is on record?
Its yeast fitness is ≤ 0.5.

For GUUGCGUUGGCGUAAUGGUACCGCGUAGCCCUCCUAAGGAGAAGACUGCGGGUUCGAGUCCCGUACGGAACG, which yeast fitness is on record?
The yeast fitness was 0.614.

For GUUGCGUUGGCGUAAUGGUAACGCGUCUCCCUCCUAAGGCGAAGACUGGGGGUUGGAGUCCCGUACGGUACG, which yeast fitness is on record?
Its yeast fitness is ≤ 0.5.

For GUUGCGUUGGCGUAAUGGUAUCGCGUCUCCCUCCUAAGGAGAAGACUGCGGGUUCGAGUCCCGUAGGGAACG, which yeast fitness is on record?
The yeast fitness was ≤ 0.5.

Which yeast fitness does the source give for GUUGCGUUGGCGUAAUGGUAACGCGUCUCCCUCCUAAGGUGCAGACUGCGGGUUCGAGUCGCGUACGGAACG here?
The yeast fitness was ≤ 0.5.

With GUUGCGUUGGCGUAAUGGUUACGCGUCUGCAUCCUAAAGAGAAGACUGCGGGUUCGAGUCCCGUACGGAACG as the variant, how does the yeast fitness read?
The yeast fitness was ≤ 0.5.
